Laboratory results reported in ChEMBL document CHEMBL1921722, “In vitro and in vivo evaluation of select kahalalide F analogs with antitumor and antifungal activities” (Bioorg Med Chem, 2011).
Calls of active or inactive are those of the source. No cut-off for these calls is given here.

Legend:
Escherichia coli = assay: Antimicrobial activity against Escherichia coli ATCC 35218 by CLSI method; format: functional, organism-based
MCF7 = assay: Cytotoxicity against human MCF7 cells by sulforhodamine B assay; format: functional
Fusarium sp. = assay: Antimicrobial activity against Fusarium sp. by CLSI method; format: functional, organism-based
DU-145 = assay: Cytotoxicity against human DU145 cells assessed as cell growth at 800 nM by sulforhodamine B assay relative to control; format: functional; conditions: read-out: Activity
SK-MEL-2 = assay: Cytotoxicity against human SK-MEL-2 cells assessed as cell growth at 800 nM by sulforhodamine B assay relative to control; format: functional; conditions: read-out: Activity
SN12C [1] = assay: Cytotoxicity against human SN12C cells assessed as cell growth at 8 nM by sulforhodamine B assay relative to control; format: functional; conditions: read-out: Activity
SF-268 = assay: Cytotoxicity against human SF268 cells assessed as cell growth at 80 nM by sulforhodamine B assay relative to control; format: functional; conditions: read-out: Activity
NCI-H522 = assay: Cytotoxicity against human NCI-H522 cells assessed as cell growth at 8 nM by sulforhodamine B assay relative to control; format: functional; conditions: read-out: Activity
ACHN = assay: Cytotoxicity against human ACHN cells assessed as cell growth at 8 nM by sulforhodamine B assay relative to control; format: functional; conditions: read-out: Activity
In short: (§1)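 Run at NCI in the DTP 60-cell-line human tumor panel by standard procedure. Compounds were first screened at a single concentration, then tested at five tenfold-spaced concentrations. GI50 is the concentration reducing treated-cell growth to half that of untreated controls; TGI is the concentration completely halting growth.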

IGROV-1 = assay: Cytotoxicity against human IGROV1 cells assessed as cell growth at 8 uM by sulforhodamine B assay relative to control; format: functional; conditions: read-out: Activity
NCI-H460 [2] = assay: Cytotoxicity against human NCI-H460 cells assessed as cell growth at 80 uM by sulforhodamine B assay relative to control; format: functional; conditions: read-out: Activity
HCT-15 = assay: Cytotoxicity against human HCT15 cells assessed as cell growth at 80 uM by sulforhodamine B assay relative to control; format: functional; conditions: read-out: Activity
NCI-H23 [3] = assay: Cytotoxicity against human NCI-H23 cells assessed as cell growth at 80 uM by sulforhodamine B assay relative to control; format: functional; conditions: read-out: Activity
COLO 205 = assay: Cytotoxicity against human COLO205 cells assessed as cell growth at 8 nM by sulforhodamine B assay relative to control; format: functional; conditions: read-out: Activity; in short: as §1
MOLT-4 = assay: Cytotoxicity against human MOLT4 cells assessed as cell growth at 8 nM by sulforhodamine B assay relative to control; format: functional; conditions: read-out: Activity
SK-OV-3 = assay: Cytotoxicity against human SKOV3 cells assessed as cell growth at 8 uM by sulforhodamine B assay relative to control; format: functional; conditions: read-out: Activity
UO-31 = assay: Cytotoxicity against human UO31 cells assessed as cell growth at 80 nM by sulforhodamine B assay relative to control; format: functional; conditions: read-out: Activity
NCI-H460 [4] = assay: Cytotoxicity against human NCI-H460 cells assessed as cell growth at 8 uM by sulforhodamine B assay relative to control; format: functional; conditions: read-out: Activity
Mus musculus = assay: Acute toxicity in athymic nude mouse assessed as mortality at 12.5 mg/kg, […]; format: organism-based; set-up: dose 12.5 mg/kg, route intraperitoneal; conditions: in vivo, ip, 576 h
K562 = assay: Cytotoxicity against human K562 cells assessed as cell growth at 80 uM by sulforhodamine B assay relative to control; format: functional; conditions: read-out: Activity
SF-539 = assay: Cytotoxicity against human SF539 cells by sulforhodamine B assay; format: functional
In short: (§2)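 NCI Developmental Therapeutics Program 60-cell-line human tumor panel screen, run at NCI. A single-concentration pre-screen was followed by a five-concentration dose-response in 10-fold steps. GI50 is the concentration that reduces growth of treated cells to half that of untreated control cells. TGI is the concentration that completely halts growth.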

SF-295 = assay: Cytotoxicity against human SF295 cells by sulforhodamine B assay; format: functional; in short: as §2
Malme-3M [5] = assay: Cytotoxicity against human MALME-3M cells assessed as cell growth at 8 uM by sulforhodamine B assay relative to control; format: functional; conditions: read-out: Activity
OVCAR-3 = assay: Cytotoxicity against human OVCAR3 cells by sulforhodamine B assay; format: functional; in short: as §2
OVCAR-5 = assay: Cytotoxicity against human OVCAR5 cells assessed as cell growth at 800 nM by sulforhodamine B assay relative to control; format: functional; conditions: read-out: Activity
HL-60(TB) = assay: Cytotoxicity against human HL-60(TB) cells assessed as cell growth at 80 nM by sulforhodamine B assay relative to control; format: functional; conditions: read-out: Activity
M14 = assay: Cytotoxicity against human M14 cells by sulforhodamine B assay; format: functional; in short: as §2
OVCAR-4 = assay: Cytotoxicity against human OVCAR4 cells assessed as cell growth at 80 uM by sulforhodamine B assay relative to control; format: functional; conditions: read-out: Activity
SNB-75 = assay: Cytotoxicity against human SNB75 cells by sulforhodamine B assay; format: functional; in short: as §2
HOP-92 = assay: Cytotoxicity against human HOP92 cells assessed as cell growth at 80 nM by sulforhodamine B assay relative to control; format: functional; conditions: read-out: Activity
OVCAR-8 = assay: Cytotoxicity against human OVCAR8 cells by sulforhodamine B assay; format: functional
In short: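 NCI Developmental Therapeutics Program 60-cell-line human tumor panel, standard procedure. Single-concentration prescreen first; active compounds then tested at five concentrations. GI50 is the concentration reducing growth of treated cells to half that of untreated controls.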

NCI-H23 [6] = assay: Cytotoxicity against human NCI-H23 cells assessed as cell growth at 80 nM by sulforhodamine B assay relative to control; format: functional; conditions: read-out: Activity
U-251 = assay: Cytotoxicity against human U251 cells assessed as cell growth at 8 nM by sulforhodamine B assay relative to control; format: functional; conditions: read-out: Activity
SR = assay: Cytotoxicity against human SR cells assessed as cell growth at 800 nM by sulforhodamine B assay relative to control; format: functional; conditions: read-out: Activity
SK-MEL-5 = assay: Cytotoxicity against human SK-MEL-5 cells by sulforhodamine B assay; format: functional; in short: as §2
Malme-3M [7] = assay: Cytotoxicity against human MALME-3M cells assessed as cell growth at 80 uM by sulforhodamine B assay relative to control; format: functional; conditions: read-out: Activity
SN12C [8] = assay: Cytotoxicity against human SN12C cells by sulforhodamine B assay; format: functional; in short: as §2
Malme-3M [9] = assay: Cytotoxicity against human MALME-3M cells assessed as cell growth at 800 nM by sulforhodamine B assay relative to control; format: functional; conditions: read-out: Activity
HCT-116 [10] = assay: Cytotoxicity against human HCT116 cells assessed as cell growth at 80 nM by sulforhodamine B assay relative to control; format: functional; conditions: read-out: Activity
HCT-116 [11] = assay: Cytotoxicity against human HCT116 cells assessed as cell growth at 8 uM by sulforhodamine B assay relative to control; format: functional; conditions: read-out: Activity
NCI-H460 [12] = assay: Cytotoxicity against human NCI-H460 cells by sulforhodamine B assay; format: functional; in short: as §2
MDA-MB-435 = assay: Cytotoxicity against human MDA-MB-435 cells by sulforhodamine B assay; format: functional; in short: as §2

Question: Which results are given for C/C=C1\NC(=O)[C@H](Cc2ccccc2)NC(=O)[C@@H](C(C)C)NC(=O)[C@@H]([C@@H](C)CC)NC(=O)[C@H](NC(=O)[C@H](NC(=O)[C@H](CCCNCc2ccc(N3CCOCC3)cc2)NC(=O)[C@H]2CCCN2C(=O)[C@H](NC(=O)[C@@H](NC(=O)[C@@H](NC(=O)[C@H](NC(=O)CCCC(C)C)C(C)C)[C@@H](C)O)C(C)C)C(C)C)[C@@H](C)CC)[C@@H](C)OC(=O)[C@H](C(C)C)NC1=O?
Answer: Activity (Escherichia coli): inactive; GI50 (MCF7): 1450 nM; Activity (Fusarium sp.): Active; growth at 0.8 µM (DU-145): -77%; growth at 0.8 µM (SK-MEL-2): 105%; growth at 0.008 µM (SN12C [1]): 86%; growth at 0.08 µM (SF-268): 103%; growth at 0.008 µM (NCI-H522): 99%; growth at 0.008 µM (ACHN): 100%; growth at 8 µM (IGROV-1): -75%; growth at 80 µM (NCI-H460 [2]): 2%; growth at 80 µM (HCT-15): -45%; growth at 80 µM (NCI-H23 [3]): -85%; growth at 0.008 µM (COLO 205): 103%; growth at 0.008 µM (MOLT-4): 103%; growth at 8 µM (SK-OV-3): -87%; growth at 0.08 µM (UO-31): 104%; growth at 8 µM (NCI-H460 [4]): -24%; Activity (Mus musculus): Non-toxic; growth at 80 µM (K562): -39%; GI50 (SF-539): 1290 nM; LC50 (SF-539): 4570 nM; TGI (SF-539; read-out: pTGI (converted)): 2450 nM; GI50 (SF-295): 1740 nM; LC50 (SF-295): > 75900 nM; TGI (SF-295; read-out: pTGI (converted)): 3890 nM; growth at 8 µM (Malme-3M [5]): -71%; GI50 (OVCAR-3): 617 nM; TGI (OVCAR-3; read-out: pTGI (converted)): 1860 nM; growth at 0.8 µM (OVCAR-5): 64%; growth at 0.08 µM (HL-60(TB)): 96%; GI50 (M14): 1410 nM; LC50 (M14): 4680 nM; TGI (M14; read-out: pTGI (converted)): 2570 nM; growth at 80 µM (OVCAR-4): -15%; GI50 (SNB-75; read-out: GI50): 808 nM; TGI (SNB-75; read-out: TGI): 1900 nM; GI50 (SNB-75; read-out: pGI50 (converted)): 813 nM; TGI (SNB-75; read-out: pTGI (converted)): 1910 nM; growth at 0.08 µM (HOP-92): 96%; GI50 (OVCAR-8): 1700 nM; LC50 (OVCAR-8): > 75900 nM; growth at 0.08 µM (NCI-H23 [6]): 99%; growth at 0.008 µM (U-251): 94%; growth at 0.8 µM (SR): 103%; GI50 (SK-MEL-5): 1230 nM; LC50 (SK-MEL-5): 4070 nM; TGI (SK-MEL-5; read-out: pTGI (converted)): 2240 nM; growth at 80 µM (Malme-3M [7]): -23%; GI50 (SN12C [8]): 1410 nM; LC50 (SN12C [8]): > 75900 nM; TGI (SN12C [8]; read-out: pTGI (converted)): 3310 nM; growth at 0.8 µM (Malme-3M [9]): 117%; growth at 0.08 µM (HCT-116 [10]): 100%; growth at 8 µM (HCT-116 [11]): -66%; GI50 (NCI-H460 [12]): 2000 nM; CC50 (NCI-H460 [12]; read-out: pLC50 (the source's name) (converted)): > 75900 nM; GI50 (MDA-MB-435): 1290 nM; TGI (MDA-MB-435; read-out: pTGI (converted)): 2450 nM
